# Measurements from ChEMBL document CHEMBL1123308 (J Med Chem, 1986).
# Activity calls are given as the source filed them. The rule behind the calls is not given here.
# Tests used:
# [1] = Partition coefficient was determined in octanol-phosphate at pH 6.5; format: physicochemical; conditions: octanol/phosphate buffer
# Outline: (§1)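 Octanol/buffer partitioning used phosphate buffer at pH 7.4, 6.5 or 6.0 and citrate buffer at pH 4.0. Phases were separated by centrifugation at 2000 rpm for 5 min. Concentration in one phase was read by UV absorbance at 235.5 nm in 1-cm cells, and the other phase was obtained by difference. Determinations were in duplicate at 2 or 3 octanol-buffer ratios (1:10 to 1:50). Log P = log(organic/aqueous concentration).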
# [2] = Partition coefficient was determined in octanol-phosphate at pH 7.4; format: physicochemical; conditions: octanol/phosphate buffer; outline: as §1
# [3] = Partition coefficient was determined in octanol-phosphate at pH 6.0; format: physicochemical; conditions: octanol/phosphate buffer; outline: as §1
# [4] = Partition coefficient was determined in octanol-citrate at pH 4.0; conditions: octanol/citrate buffer
# L1210 [5] = test: Compound was evaluated for drug concentration for 50% inhibition of actively growing L1210 cells in culture for the inhibition of incorporation of [3H]thymidine in the DNA(isomeric ratio A/B = 76:12); format: functional; conditions: Mus musculus, read-out: ED50 (the source's name)
# Outline: (§2)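 Actively growing L1210 cells in culture. Drug was dissolved in Me2SO and diluted to 1% Me2SO final. The read-out is [3H]thymidine incorporation into DNA or [3H]uridine incorporation into RNA. ED50 is the drug concentration giving 50% inhibition of incorporation.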
# [6] = Stabilization of helical DNA toward thermal denaturation (delta Tm) was determined (isomeric ratio A/B = 4:91); format: ADME
# L1210 [7] = test: Compound was evaluated for drug concentration for 50% inhibition of actively growing L1210 cells in culture for the inhibition of incorporation of [3H]thymidine in the DNA(isomeric ratio A/B = 4:91); format: functional; conditions: Mus musculus, read-out: ED50 (the source's name); outline: as §2
# L1210 [8] = test: Compound was evaluated for drug concentration for 50% inhibition of actively growing L1210 cells in culture for the inhibition of incorporation of [3H]uridine in the RNA(isomeric ratio A/B = 76:12); format: functional; conditions: Mus musculus, read-out: ED50 (the source's name); outline: as §2
# L1210 [9] = test: Compound was evaluated for drug concentration for 50% inhibition of actively growing L1210 cells in culture for the inhibition of incorporation of [3H]uridine in the RNAisomeric ratio A/B = 4:91); format: functional; conditions: Mus musculus, read-out: ED50 (the source's name); outline: as §2
# [10] = Stabilization of helical DNA toward thermal denaturation (delta Tm) was determined (isomeric ratio A/B = 76:12); format: ADME
# L1210 [11] = test: Compound was evaluated for drug concentration for 50% inhibition of actively growing L1210 cells in culture for the inhibition of incorporation of [3H]thymidine in the DNA; format: functional; conditions: Mus musculus, read-out: ED50 (the source's name)
# Outline: (§3)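 Actively growing L1210 leukemia cells in culture; incorporation of [3H]thymidine into DNA or [3H]uridine into RNA measured. ED50 is the drug concentration giving 50% inhibition of incorporation. Drugs dissolved in Me2SO first, then diluted to 1% Me2SO final.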
# L1210 [12] = test: Compound was evaluated for drug concentration for 50% inhibition of actively growing L1210 cells in culture for the inhibition of incorporation of [3H]uridine in the RNA; format: functional; conditions: Mus musculus, read-out: ED50 (the source's name); outline: as §3
# [13] = Stabilization of helical DNA toward thermal denaturation (delta Tm) was determined; format: ADME
# Outline: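 Calf thymus DNA thermal denaturation. Drug at 5.2 × 10^-6 M and DNA (P) at 5.2 × 10^-5 M in 0.01 M phosphate buffer, pH 7, with 10^-5 M EDTA and 5% Me2SO. ΔTm = Tm of DNA-drug complex minus Tm of DNA alone. Values ≤1 are taken as insignificant binding.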
# Mus musculus [14] = test: Compound was evaluated for antitumor efficacy at optimum dose in mice against B16 melanoma cells at 0.0063 mg/Kg dose on day 1 (intraperitoneal); format: functional
# Mus musculus [15] = test: Compound was evaluated for antitumor efficacy at optimum dose in mice against B16 melanoma cells at q4d 5,9,13 days (intraperitoneal); Inactive; format: functional, organism-based
# Mus musculus [16] = test: Compound was evaluated for antitumor efficacy at optimum dose in mice against P388 leukemic cells at 8 mg/Kg on q4d 5,9,13 days (intraperitoneal); format: functional
# Outline: (§4)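 Mouse survival screens were run by NCI protocols, with intraperitoneal dosing on the schedule given. Efficacy is % T/C, the average survival time of treated mice divided by that of control mice, at the optimal dose.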
# Mus musculus [17] = test: Compound was evaluated for antitumor efficacy at optimum dose in mice aagainst B16 melanoma cells at 7.5 mg/Kgon day 1 (intraperitoneal); format: functional; outline: as §4
# Mus musculus [18] = test: Compound was evaluated for antitumor efficacy at optimum dose in mice against P388 leukemic cells at 7.5 mg/Kg day 1 (intraperitoneal); format: functional; outline: as §4
# Mus musculus [19] = test: Compound was evaluated for antitumor efficacy at optimum dose in mice against B16 melanoma cells at 10 mg/Kg on q4d 1,5,9 days (intravenous)
# L1210 [20] = test: Compound was evaluated for drug concentration for 50% inhibition of actively growing L1210 cells in culture for the inhibition of incorporation of [3H]uridine in the RNA(isomeric ratio A/B/C = 7:0:92); format: functional; conditions: Mus musculus, read-out: ED50 (the source's name); outline: as §2
# Mus musculus [21] = test: Compound was evaluated for antitumor efficacy at optimum dose in mice against P388 leukemic cells at 1.25 mg/Kg day 1 (intraperitoneal); format: functional; outline: as §4
# L1210 [22] = test: Compound was evaluated for drug concentration for 50% inhibition of actively growing L1210 cells in culture for the inhibition of incorporation of [3H]thymidine in the DNA(isomeric ratio A/B/C = 28:69:0); format: functional; conditions: Mus musculus, read-out: ED50 (the source's name); outline: as §2
# L1210 [23] = test: Compound was evaluated for drug concentration for 50% inhibition of actively growing L1210 cells in culture for the inhibition of incorporation of [3H]uridine in the RNA(isomeric ratio A/B/C = 28:69:0); format: functional; conditions: Mus musculus, read-out: ED50 (the source's name); outline: as §2
# Nucleic Acid = test: Stabilization of helical DNA toward thermal denaturation (delta Tm) was determined (isomeric ratio A/B/C = 2:91:7); format: nucleic-acid assay
# Outline: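 Thermal denaturation of calf thymus DNA (5.2 × 10^-5 M P) with drug at 5.2 × 10^-6 M. Buffer was 0.01 M phosphate pH 7 with 10^-5 M EDTA and 5% Me2SO. ΔTm = Tm of the DNA-drug complex minus Tm of DNA alone. Values ≤1 are taken as insignificant binding.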
# [24] = Stabilization of helical DNA toward thermal denaturation (delta Tm) was determined (isomeric ratio A/B/C = 7:0:92); format: ADME
# L1210 [25] = test: Compound was evaluated for drug concentration for 50% inhibition of actively growing L1210 cells in culture for the inhibition of incorporation of [3H]thymidine in the DNA(isomeric ratio A/B/C = 2:91:7); format: functional; conditions: Mus musculus, read-out: ED50 (the source's name); outline: as §2
# L1210 [26] = test: Compound was evaluated for drug concentration for 50% inhibition of actively growing L1210 cells in culture for the inhibition of incorporation of [3H]uridine in the RNA(isomeric ratio A/B/C = 2:91:7); format: functional; conditions: Mus musculus, read-out: ED50 (the source's name); outline: as §2
# [27] = Stabilization of helical DNA toward thermal denaturation (delta Tm) was determined (isomeric ratio A/B/C = 28:69:0); format: ADME
# Mus musculus [28] = test: Compound was evaluated for antitumor efficacy at optimum dose in mice aagainst B16 melanoma cells at 0.0625 mg/Kg day 1 (intraperitoneal); format: functional; conditions: in the assay text read “0.625 mg/Kg” for “0.0625 mg/Kg”; outline: as §4
# L1210 [29] = test: Compound was evaluated for drug concentration for 50% inhibition of actively growing L1210 cells in culture for the inhibition of incorporation of [3H]thymidine in the DNA(isomeric ratio A/B/C = 7:0:92); format: functional; conditions: Mus musculus, read-out: ED50 (the source's name); outline: as §2
# Mus musculus [30] = test: Compound was evaluated for antitumor efficacy at optimum dose in mice against B16 melanoma cells at 2.5 mg/kg on q4d 1,5,9 days (intravenous)
# Mus musculus [31] = test: Compound was evaluated for antitumor efficacy at optimum dose in mice against P388 leukemic cells at 2 mg/kg q4d 5,9,13 days (intraperitoneal); format: functional; outline: as §4
smiles,measurement,setting,value
COc1cccc2c1C(=O)c1c(O)c3c(c(O)c1C2=O)C[C@@](O)(C(=O)CO)C[C@@H]3OC1CC(N2CCOCC2)C(O)C(C)O1 (some centres undefined),logD,[1],1.42
same,logD,[2],1.73
same,logD,[3],0.96
same,logD,[4],-1.1
COc1cccc2c1C(=O)c1c(O)c3c(c(O)c1C2=O)C[C@@](O)(C(C)=O)C[C@@H]3OC1CC2C(OC3COCC(C#N)N32)C(C)O1 (some centres undefined),EC50,L1210 [5],420 nM
same,Delta Tm,[6],8.3
same,EC50,L1210 [7],1950 nM
same,EC50,L1210 [8],220 nM
same,EC50,L1210 [9],840 nM
same,Delta Tm,[10],5
COc1cccc2c1C(=O)c1c(O)c3c(c(O)c1C2=O)C[C@@](O)(C(=O)CO)C[C@@H]3OC1CC(N2CCOCC2C#N)C(O)C(C)O1 (some centres undefined),EC50,L1210 [11],3 nM
same,EC50,L1210 [12],0.53 nM
same,Delta Tm,[13],8.7
same,T/C,Mus musculus [14],>=138%
same,T/C,Mus musculus [15],inactive
COc1cccc2c1C(=O)c1c(O)c3c(c(O)c1C2=O)C[C@@](O)(C(=O)CO)C[C@@H]3O[C@H]1C[C@H](N)[C@H](O)[C@H](C)O1 [DOXORUBICIN],EC50,L1210 [11],1600 nM
same,EC50,L1210 [12],580 nM
same,Delta Tm,[13],12.8
same,T/C,Mus musculus [16],160%
same,T/C,Mus musculus [17],192%
same,T/C,Mus musculus [18],252%
same,T/C,Mus musculus [19],206%
COc1cccc2c1C(=O)c1c(O)c3c(c(O)c1C2=O)C[C@@](O)(C(=O)CO)C[C@@H]3OC1CC2C(OC3COCC(C#N)N32)C(C)O1 (some centres undefined),EC50,L1210 [20],2000 nM
same,T/C,Mus musculus [21],150%
same,logD,[1],2.29
same,EC50,L1210 [22],550 nM
same,EC50,L1210 [23],220 nM
same,ΔTm,Nucleic Acid,12.2
same,Delta Tm,[24],2.6
same,logD,[2],2.41
same,EC50,L1210 [25],1400 nM
same,EC50,L1210 [26],790 nM
same,logD,[3],2.4
same,Delta Tm,[27],12.8
same,logD,[4],2.24
same,T/C,Mus musculus [28],>=153%
same,EC50,L1210 [29],25000 nM
same,T/C,Mus musculus [30],141%
same,T/C,Mus musculus [31],135%
